# Measurements from the array DNA melting data of Ke et al. (doi:10.1101/2024.01.08.574731).
# How the values were obtained:
# [1] = folding enthalpy; higher = less favourable; fluorescence melt of hairpins on a sequencing array, two-state fit; settings: sodium 0.088 M
# How it was run: (§1)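 Library hairpins on a sequenced MiSeq flow cell carried annealed Cy3 and quencher oligos, and their Cy3 fluorescence was imaged in 50 mM Na-HEPES pH 8.0 with 25 mM NaCl, in 2.5 °C steps up to 60 °C. Signals were normalised to Cy3 before quenching and to control constructs. Melting temperature and folding enthalpy were obtained from bootstrapped two-state fits, combined by inverse-variance weighting across four replicates, and the fitted temperatures were then raised by 9.35 °C to match UV melts.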
# [2] = melting temperature; fluorescence melt of hairpins on a sequencing array, two-state fit, raised by 9.35 °C to match UV melts; settings: sodium 0.088 M
# How it was run: as §1
Sequence,folding enthalpy [1],Tm [2]
GGTCGCGAAAGCGTCACC ((((((....)))..))),-13.3 kcal/mol,40.1 °C
GGTCGCGAAAGCGTGACC ((((((....)))..))),-18.2 kcal/mol,53.1 °C
GGTCGCGGAAACGCAACC (((.(((....))).))),-33.1 kcal/mol,51.6 °C
GGTCGCGGAAACGTGACC ((((.((....)).)))),-51.2 kcal/mol,63.5 °C
GGTCGGACGAAAGTCACC (((..(((....)))))),-12.7 kcal/mol,30.6 °C
GGTCGGGGAAACCCGGCC ((.((((....)))).)),-42.7 kcal/mol,66.2 °C
GGTCTCGAAAGAGCACC ((((((....))).))),-22.8 kcal/mol,46.5 °C
GGTCTCGAAAGAGCTACC ((((((....)))..))),-13.9 kcal/mol,36 °C
GGTCTCGGAAACAAGACC (((((.(....).))))),-31.8 kcal/mol,41.9 °C
GGTCTGGGAAACTAGACC (((((.(....).))))),-41.5 kcal/mol,50.6 °C
GGTCTGGGAAACTAGGCC ((.((.(....).)).)),-33.4 kcal/mol,41.2 °C
GGTCTTCGAAAGAACACC (((.(((....))).))),-26.6 kcal/mol,32.6 °C
GGTCTTCGAAAGAATACC (((.(((....))).))),-32.9 kcal/mol,39.1 °C
GGTCTTGAAAAAGACC ((((((....)))))),-40.4 kcal/mol,57.2 °C
GGTCTTGGAAACAAAACC (((.(((....))).))),-14.5 kcal/mol,29.6 °C
GGTCTTGGAAACAGGACC ((((.((....)).)))),-36.3 kcal/mol,49.2 °C
GGTCTTGGAAACGAGATC (.(((.(....).))).),-17.8 kcal/mol,30.7 °C
GGTGAACGAAAGTTTACC (((.(((....))).))),-45.2 kcal/mol,51.8 °C
GGTGAAGCGAAAGCTACC (((..(((....)))))),-17.1 kcal/mol,40.5 °C
GGTGAAGGAAACTTTACC (((.(((....))).))),-31.6 kcal/mol,39 °C
GGTGACCGAAAGGTAACC (((.(((....))).))),-41.1 kcal/mol,57.1 °C
GGTGACGAAAGTCCAACC ((((((....)))..))),-18.2 kcal/mol,37.7 °C
GGTGACGAAAGTCGAACC ((((((....)))..))),-17.6 kcal/mol,41.9 °C

Sequence,folding enthalpy [1],Tm [2]
GGTGACGAAAGTCTGACC ((((((....)))..))),-15.6 kcal/mol,39.7 °C
GGTGACGCGAAAGCGACC (((..(((....)))))),-12.1 kcal/mol,40.4 °C
GGTGACGGAAACGTCATC (.(((((....))))).),-38.2 kcal/mol,54.1 °C
GGTGAGCGAAAGCTGACC (((.(((....))).))),-37.8 kcal/mol,55 °C
GGTGAGGGAAACCCCACC ((((.((....)).)))),-39.2 kcal/mol,50.5 °C
GGTGATCGAAAGATACC (((.(((....)))))),-25.2 kcal/mol,37.5 °C
GGTGATGAAAATCACC ((((((....)))))),-32.1 kcal/mol,62.5 °C
GGTGATGGAAACGTCATC (.(((.(....).))).),-26.4 kcal/mol,34.7 °C
GGTGCAGGAAACTGCATC (.(((((....))))).),-22.4 kcal/mol,53 °C
GGTGCCACGAAAGTGACC (((..(((....)))))),-15.5 kcal/mol,35.5 °C
GGTGCCCCGAAAGGGACC (((..(((....)))))),-16.2 kcal/mol,47.9 °C
GGTGCCGGAAACGGTACC (((.(((....))).))),-35.8 kcal/mol,64.1 °C
GGTGCCTCGAAAGAGACC (((..(((....)))))),-15 kcal/mol,30.8 °C
GGTGCGGGAAACCGCATC (.(((((....))))).),-15.7 kcal/mol,60.4 °C
GGTGCTCGAAAGAGTACC (((.(((....))).))),-45.9 kcal/mol,60 °C
GGTGCTGGAAACAGTACC (((.(((....))).))),-43.3 kcal/mol,53.5 °C
GGTGGAACGAAAGTTACC (((..(((....)))))),-17.3 kcal/mol,36.5 °C
GGTGGAGGAAACTCCACC (((((((....))))))),-38.6 kcal/mol,67.5 °C
GGTGGAGGAAACTCTACC (((.(((....))).))),-35.8 kcal/mol,48 °C
GGTGGCCGAAAGGCTACC (((.(((....))).))),-29.6 kcal/mol,67.3 °C
GGTGGCGAAAGCCAAACC ((((((....)))..))),-14.2 kcal/mol,47.2 °C
GGTGGCGAAAGCCAACC ((((((....))).))),-16.9 kcal/mol,64.5 °C
GGTGGCGAAAGCCAGACC ((((((....)))..))),-12.6 kcal/mol,46.9 °C

Sequence,folding enthalpy [1],Tm [2]
GGTGGCGAAAGCCATACC ((((((....)))..))),-12 kcal/mol,45.6 °C
GGTGGCGAAAGCCTACC ((((((....))).))),-17.1 kcal/mol,56.2 °C
GGTGGGGGAAACCCTACC (((.(((....))).))),-27.1 kcal/mol,52.7 °C
GGTGGGGGAAACCTCACC ((((.((....)).)))),-39.5 kcal/mol,53.5 °C
GGTGGGTCGAAAGACACC (((..(((....)))))),-12.4 kcal/mol,50.9 °C
GGTGGTGGAAACACTACC (((.(((....))).))),-29.8 kcal/mol,52.9 °C
GGTGGTGGAAACACTGCC ((..(((....)))..)),-25.5 kcal/mol,47.2 °C
GGTGGTGGAAACGCTACC (((.(.(....).).))),-28.1 kcal/mol,40.4 °C
GGTGTCACGAAAGTGACC (((..(((....)))))),-10.2 kcal/mol,50 °C
GGTGTCGAAAGACAAACC ((((((....)))..))),-16.6 kcal/mol,44.4 °C
GGTGTCGAAAGACACACC ((((((....)))..))),-9.34 kcal/mol,52.5 °C
GGTGTCGAAAGACGAACC ((((((....)))..))),-18.8 kcal/mol,40.9 °C
GGTGTCGGAAACAACACC (((((.(....).))))),-36.1 kcal/mol,45.2 °C
GGTGTCGGAAACGGTACC (((..((....))..))),-28.6 kcal/mol,40.9 °C
GGTGTGGAAACACACC ((((((....)))))),-30.2 kcal/mol,66.6 °C
GGTGTGGGAAACTACGCC ((.((.(....).)).)),-29.6 kcal/mol,43.4 °C
GGTGTTGGAAACAACATC (.(((((....))))).),-24.3 kcal/mol,48.2 °C
GGTTAACGAAAGTTGACC (((.(((....))).))),-27.6 kcal/mol,53.2 °C
GGTTAAGGAAACCTAACC (((((.(....).))))),-25 kcal/mol,35.2 °C
GGTTAAGGAAACTTAGCC ((.((((....)))).)),-28 kcal/mol,38.5 °C
GGTTACGAAAGTAAGACC ((((((....)))..))),-15 kcal/mol,34.5 °C
GGTTACGAAAGTACAACC ((((((....)))..))),-19.1 kcal/mol,36.1 °C
GGTTACGAAAGTACACC ((((((....))).))),-22.7 kcal/mol,42.2 °C

Sequence,folding enthalpy [1],Tm [2]
GGTTACGGAAACGTGACC (((.(((....))).))),-36.4 kcal/mol,53.4 °C
GGTTACGGAAACGTGATC (.(.(((....))).).),-16.3 kcal/mol,30.4 °C
GGTTACTCGAAAGAGACC (((..(((....)))))),-11.8 kcal/mol,25 °C
GGTTAGCGAAAGCTCACC (((.(((....))).))),-26.6 kcal/mol,49.1 °C
GGTTAGGGAAACCTAATC (.(((((....))))).),-27.7 kcal/mol,37.9 °C
GGTTAGGGAAACTTGACC (((.(.(....).).))),-18.9 kcal/mol,28 °C
GGTTATCGAAAGATTACC (((.(((....))).))),-31.1 kcal/mol,43.5 °C
GGTTATGGAAACATAATC (.(((((....))))).),-31.2 kcal/mol,36 °C
GGTTATGGAAACGTAACC (((((.(....).))))),-40.6 kcal/mol,45.8 °C
GGTTCAGGAAACTGAACC (((((((....))))))),-41.4 kcal/mol,63.8 °C
GGTTCAGGAAACTGAATC (.(((((....))))).),-30.1 kcal/mol,44.2 °C
GGTTCAGGAAACTGAGCC ((.((((....)))).)),-30.2 kcal/mol,50 °C
GGTTCCACGAAAGTGACC (((..(((....)))))),-15.1 kcal/mol,31.6 °C
GGTTCCCGAAAGGGTACC (((.(((....))).))),-33.6 kcal/mol,57.5 °C
GGTTCCGAAAGGAGCACC ((((((....)))..))),-13.8 kcal/mol,39.1 °C
GGTTCCGAAAGGATAACC ((((((....)))..))),-20.5 kcal/mol,43.5 °C
GGTTCCGAAAGGATACC ((((((....))).))),-28.1 kcal/mol,48.8 °C
GGTTCCGGAAACGGAATC (.(((((....))))).),-23.9 kcal/mol,51.4 °C
GGTTCCGGAAACGGGACC (((.(((....))).))),-47.1 kcal/mol,58.5 °C
GGTTCGGGAAACCGAATC (.(((((....))))).),-27.1 kcal/mol,50.6 °C
GGTTCGGGAAACCGAGCC ((.((((....)))).)),-40.4 kcal/mol,58.3 °C
GGTTCGGGAAACTGAACC (((((.(....).))))),-47.2 kcal/mol,53.2 °C
